High-throughput results from PubChem BioAssay.
T cruzi repl: blocks replication of Trypanosoma cruzi. 300,000 compounds, 1.4% hits. inhibition, % (concentration not given with the values). T. cruzi beta-gal in NIH3T3, luminescence, 90 h. AID 1885;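 active = mean inhibition across valid replicates above about 55%, limit read from the data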;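 also: signal also drops with host cell toxicity which is not excluded here; 0% = plate median of DMSO wells and 100% = zero luminescence signal; higher percent means less beta-gal luminescence so fewer parasites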
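Assay system: NIH/3T3 host cells with β-galactosidase reporter T. cruzi; input: 5,000 host fibroblasts per well; compound: single 50 nL compound addition per well in DMSO; timing: ≥90 h infection period, 3 h prior cell attachment; measured by: GalScreen β-gal luminescence, detergent lysis, 60 min; evaluation: percent inhibition of parasite-derived β-gal signal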
HSF1 activator: increases HSF-1 driven luciferase reporter signal | activation, % at 9 µM | 300,000 compounds, 1.7% hits | NIH3T3-HGL HSF-1 luciferase reporter, MG132, 8 h; 100% = twice DMSO control signal;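 active = mean replicate activation of at least 50% with a set share of replicates each reaching 50%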;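 also: 0% = median of the neutral control wells and 100% = twice that signal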
HSF1 inh: HSF1 inhibition; NIH3T3-HGL HSE-luciferase, MG132-induced, luminescence 8 h; hits give low values; 300,000 compounds, 0.77% hits; AID 2098; activity change, negative = inhibition, % at 7.5 µM (by protocol);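 active = more than half of replicate wells show activity change below -50%, luminescence cut by over half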;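 also: luciferase reports HSF-1 transcriptional activity via heat shock element; 0% = median of DMSO wells and -100% = zero luminescence signal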
Lmaj promast: reduces viability of Leishmania major promastigotes; 200,000 compounds, 9% hits; resazurin fluorescence viability; AID 1063; inhibition, % at 10 µM; in the data active = inhibition above about 50%;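 also: promastigotes grown with compound for 44 hours at 28 °C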
Hsp70 act: Hsp70 transcriptional activation, primary screen | HeLa Hsp70 promoter luciferase reporter, luminescence; scaled: vehicle 0, proteasome-inhibitor control 100% | activation, % at 10 µM | 200,000 compounds, 0.04% hits | AID 1203;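 active = activation above the mean across all tested compounds plus 3 SD, cutoff set per campaign, cut at about 5.5% in these data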;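 also: 100% = MG132 at 30 µM as the positive control and 0% = DMSO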
* marks the source's active call; other numbers are inactive results; . = no result shown. This excerpt belongs to a sample that is enriched for hits.

SMILES | T cruzi repl | HSF1 activator | HSF1 inh | Lmaj promast | Hsp70 act
O=C(NC(=S)N1CCN(c2ccc(Cl)cc2[N+](=O)[O-])CC1)c1ccco1 | 14.8 | 9.2 | -11.7 | -9.6 | -0.3
CCCc1cc(=O)oc2cc(OCC(=O)N3CCc4ccccc43)ccc12 | -10.3 | -10.5 | -3.0 | -4.6 | -0.1
CCN(CC)S(=O)(=O)c1ccc(C)c(NC(=S)N2CCN(Cc3ccc4c(c3)OCO4)CC2)c1 | 5.1 | -1.1 | 3.6 | 96.2* | 0.1
Cc1ccc(Cn2c(Sc3ncccn3)nc3c2c(=O)[nH]c(=O)n3C)cc1 | -18.4 | -72.8 | -65.0* | -5.2 | -0.1
COc1ccc(S(=O)(=O)N2CCOC2CNC(=O)C(=O)NCCN2CCOCC2)cc1 (centres undefined) | 1.0 | -11.7 | -1.5 | . | .
COc1ccccc1N(CC(=O)NC1CCCC1)C(=O)c1oc(C(C)(C)C)cc1C | -2.9 | 2.6 | 0.6 | 61.5* | -0.3
CCN(CC(=O)NCc1cccs1)C(=O)c1ccc([N+](=O)[O-])o1 | 63.5* | -11.4 | -8.0 | . | .
O=C(CSCc1ccccc1)N/N=C/c1ccccc1OCc1ccccc1 | -8.8 | -2.3 | 0.3 | 0.1 | -0.1
CCCn1cnc2cc(NCc3ccc(Br)cc3)ccc21 | 17.1 | 37.5 | 24.4 | . | .
CN(C)Cc1c(O)ccc2ccccc12 | -3.6 | -2.8 | -0.4 | . | .
O=C(Nc1nc2ccc(Cl)cc2s1)C1CC1 | 66.1* | 40.0 | 28.4 | . | .
O=C(CSc1nc(C2CC2)nc2ccccc12)N1c2ccccc2Sc2ccccc21 | 58.6* | 12.9 | 10.9 | 50.4* | -0.4
C=CCn1c(C)nc2c(sc3nc4c(cc32)COC(C)(C)C4)c1=O | -3.7 | 52.7* | 30.6 | . | .
CCC(C)(C)NC(=O)C(c1cccc(OC)c1OC)N(CCC(C)C)C(=O)CCC(=O)Nc1cc(C)on1 (centres undefined) | -8.4 | 12.4 | -2.0 | 16.6 | -0.2
COCCCNCCOCCOc1c(OC)cccc1OC | 25.5 | 1.4 | -0.8 | 83.0* | -0.2
CCCN1C(=O)C2(SC(NC(C)=O)=NN2C(C)=O)c2cc(C)cc(C)c21 (centres undefined) | 0.6 | 3.3 | 13.8 | . | .
CCc1ccccc1OCCCCN1CCCCC1 | 25.8 | -6.1 | -2.7 | . | .
CCN(C(=O)Cn1cc(C(=O)C(=O)N2CCOCC2)c2ccccc21)c1ccccc1 | 12.4 | 5.7 | 7.0 | . | .
O=C(Nc1ccccc1F)c1ccc(CSc2ccccc2)o1 | -6.5 | 43.0 | 3.0 | -4.7 | 0.0
Cc1ccc(NC(=S)N2CCN(Cc3ccc4c(c3)OCO4)CC2)c(C)c1 | -9.5 | 13.2 | -1.6 | 89.2* | 0.1
CCCCNc1nc(Nc2ccc(C)c(Cl)c2)c2cnn(C)c2n1 | 33.0 | 65.0* | 13.7 | . | .
COc1ccccc1OCc1ccc(C(=O)NC(C)(C)C)o1 | 3.1 | -0.4 | -11.5 | 3.1 | 0.1
CCC1SC(CC)C(=O)N(CC(=O)Nc2ccc3c(c2)OCO3)C1=O (centres undefined) | 0.7 | 52.6* | 11.4 | -3.4 | -0.4
COc1ccc(CC2(CO)CCN(Cc3cccnc3)CC2)cc1 | 14.6 | 2.8 | -3.5 | 89.3* | -0.3
Cc1ccsc1/C=N/NC(=O)CNC(=O)c1ccc(S(=O)(=O)N(C)C)cc1 | -9.0 | 29.5 | 8.2 | 51.5* | -0.3
SMILES | T cruzi repl | HSF1 activator | HSF1 inh | Lmaj promast | Hsp70 act
O=C(Nc1nnc(-c2ccc(F)cc2)o1)c1cc(Cl)sc1Cl | 15.7 | -7.7 | -11.7 | 62.0* | 0.0
CCCCNC(=O)/C(C#N)=C/c1cccnc1 | -14.2 | -9.6 | 1.8 | 93.3* | -0.2
COc1ccc(CC2(CO)CCN(C(C)Cc3ccc(Cl)cc3)CC2)cc1 (centres undefined) | 34.2 | -21.7 | 0.5 | 86.2* | 0.0
COc1ccc(NC(=S)NNC(=O)Cn2nc(C(F)F)cc2C(F)F)cc1 | -4.2 | 11.5 | -13.1 | -5.5 | -0.7
CCOC(=O)c1cnc2ccc(OC)cc2c1NCc1ccccc1 | 33.0 | 1.3 | 2.8 | 68.6* | -0.1
CC1CCN(c2cc(N3CCC(C)CC3)c([N+](=O)[O-])cc2/C=C(\C#N)c2nn(-c3ccccc3)c(N)c2C#N)CC1 | 1.8 | -2.3 | -9.4 | -4.2 | -0.1
Clc1ccc(-c2cn(-c3ccc(Cl)cc3)c3[n+]2CCCCC3)cc1 | 31.4 | -1.4 | -14.2 | . | .
CC(C)CC(=O)NC(=S)Nc1ccc(S(=O)(=O)N2CCN(C)CC2)cc1 | 17.0 | 8.2 | -3.4 | 66.6* | -0.2
Cc1ccc(C(=O)N(Nc2nc3ccccc3s2)C(=O)c2ccc(C)cc2)cc1 | -1.3 | 2.4 | -0.9 | 34.7 | 0.0
O=C(N/N=C\c1ccco1)Nc1cccc(Cl)c1 | 0.0 | 69.0* | 30.3 | 62.5* | -0.1
O=C(NC(=S)Nc1ccc(N2CCCCC2)cc1)c1ccc2c(c1)OCCO2 | 12.6 | -66.4 | -60.6* | 64.5* | -0.2
Nc1ccc(Cc2ccc(N)c(O)c2)cc1O | . | . | . | 98.9* | -0.3
COc1nccnc1NS(=O)(=O)c1ccc(NCc2ccccc2O)cc1 | -4.1 | -22.7 | 1.7 | . | .
COc1cccc(-c2csc(N3CCN(C(=O)NC45CC6CC(CC(C6)C4)C5)CC3)n2)c1 | 43.6 | -4.2 | -0.5 | 34.8 | -0.2
Oc1ccc(N=Nc2ccccc2-c2nn[nH]n2)c(O)c1 | 3.4 | -47.2 | -31.7 | . | .
c1ccc(COCCN2CCN(CCOCc3ccccc3)CC2)cc1 | 51.2 | -12.5 | 1.0 | 95.2* | -0.4
COc1ccc(OC)c(N(CC(=O)Nc2ccccc2)S(C)(=O)=O)c1 | -17.8 | -71.8 | -65.2* | 4.3 | -0.2
Cc1ccccc1CN(C)CCc1ccccn1 | -6.6 | 8.3 | -6.3 | -3.2 | -0.2
O=C(OC1CCOC1=O)c1cc(Cl)ccc1[N+](=O)[O-] (centres undefined) | -5.9 | 58.3* | 19.4 | . | .
Cc1ccc(C(c2nnnn2CC2CCCO2)N2CCN(c3cccc(C)c3C)CC2)cc1 (centres undefined) | 22.5 | 5.6 | 3.4 | 58.9* | 0.0
CC1=C/C(=N\OS(=O)(=O)c2ccccc2)C(C(C)C)=CC1=O | . | . | . | 100.4* | 0.0
CC1CCCN(CCCNS(=O)(=O)c2cc(Br)cc3c2N(C(=O)C2CC2)CC3)C1 (centres undefined) | -3.8 | 0.0 | 3.5 | . | .
CC(=O)c1c(C)[nH]c(C(=O)NC(C)c2ccccc2)c1C (centres undefined) | -10.5 | -13.2 | -10.5 | -0.1 | 0.1
Cc1ccc(C(=O)Nc2ccc(-c3csc(C)n3)cc2)cc1 | -2.0 | 45.1 | 21.9 | 7.9 | 0.1
COc1ccccc1NC(=O)CN(C)S(=O)(=O)c1ccc2c(c1)CCC(=O)N2 | -3.9 | 1.2 | -7.5 | -6.4 | -0.2
O=C(O)COc1ccc(/C=N/NC(=O)/C(=C/C=C/c2ccccc2)NC(=O)c2ccccc2)cc1 | -7.0 | 19.0 | 5.8 | . | .
